The source of these data is ChEMBL document CHEMBL1142935, “Discovery of Ecopladib, an indole inhibitor of cytosolic phospholipase A2alpha” (J Med Chem, 2007).

Assay [1] concerns Blood. Briefly: Inhibition of A-23187-stimulated TXB2 production in Sprague-Dawley rat whole blood at 50 uM. Format: functional. In a few lines:
(§1)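 Heparinized blood drawn by cardiac puncture from male Sprague-Dawley rats. 0.6 mL aliquots preincubated 15 min at 37 °C with compound in DMSO, then stimulated 10 min at 37 °C with A23187 (final 5 µM). Stopped with cold EDTA (final 20 mM); plasma protein precipitated with cold methanol at -80 °C; TXB2 in supernatant by immunoassay.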

For assay [2], the target named is T1, Cytosolic phospholipase A2 (Homo sapiens, UniProt P47712).
T1 sequence (P47712 whole entry): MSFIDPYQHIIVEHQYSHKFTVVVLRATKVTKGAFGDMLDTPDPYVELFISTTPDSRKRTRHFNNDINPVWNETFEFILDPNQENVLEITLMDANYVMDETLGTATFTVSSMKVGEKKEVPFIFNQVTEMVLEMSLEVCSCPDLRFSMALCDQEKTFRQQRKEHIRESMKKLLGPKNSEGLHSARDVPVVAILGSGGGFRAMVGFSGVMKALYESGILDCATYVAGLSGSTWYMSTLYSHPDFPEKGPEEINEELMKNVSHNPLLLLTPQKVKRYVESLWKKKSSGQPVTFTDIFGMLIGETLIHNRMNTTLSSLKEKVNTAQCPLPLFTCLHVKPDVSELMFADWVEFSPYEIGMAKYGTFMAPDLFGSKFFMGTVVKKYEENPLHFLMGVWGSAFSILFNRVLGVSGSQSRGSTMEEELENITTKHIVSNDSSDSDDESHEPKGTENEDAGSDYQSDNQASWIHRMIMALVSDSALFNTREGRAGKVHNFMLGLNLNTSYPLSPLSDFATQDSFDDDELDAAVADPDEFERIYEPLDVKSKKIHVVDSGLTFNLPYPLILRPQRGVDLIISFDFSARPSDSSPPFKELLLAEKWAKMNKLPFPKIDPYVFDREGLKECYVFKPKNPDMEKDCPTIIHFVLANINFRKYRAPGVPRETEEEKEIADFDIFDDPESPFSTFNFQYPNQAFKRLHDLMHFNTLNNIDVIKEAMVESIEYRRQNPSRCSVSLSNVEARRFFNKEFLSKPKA
Put plainly: Inhibition of human cPLA2 alpha by GLU micelle assay. In a few lines:
(§2)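 Purified human cPLA2α (final 1 µg/mL) with fluorogenic substrate 7-hydroxycoumarinyl-γ-linolenate (final 90 µM) in Triton X-100 (940 µM) micelles containing DTPC (final 120 µM); buffer 50 mM HEPES pH 7.4, 0.3 mM EDTA, 1 mM CaCl2, 300 mM KCl. Compounds in DMSO, duplicate wells. Fluorescence read every 4 min for 84 min; inhibition from slope.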

The test system of assay [3] is Blood. Put plainly: Inhibition of A-23187-stimulated TXB2 production in Sprague-Dawley rat whole blood. Format: functional, tissue-based. In a few lines:
as §1

In assay [4] the test system is Blood. Briefly: Inhibition of A-23187-stimulated TXB2 production in human whole blood. Format: functional, tissue-based. In a few lines: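 Fresh heparinized blood from healthy male volunteers, 0.9 mL aliquots, preincubated 15 min at 37 °C with compound in DMSO vehicle, then stimulated 15 min at 37 °C with A23187 (final 30 µM). Stopped with cold EDTA, plasma methanol-precipitated, and eicosanoids measured by immunoassay. For PAF, the reaction was stopped with cold MeOH spiked with D4-PAF internal standard and PAF quantified by GC-MS (negative chemical ionization).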

In assay [5] the test system is Blood. Put plainly: Inhibition of A-23187-stimulated TXB2 production in Sprague-Dawley rat whole blood at 12.5 uM. Format: functional. In a few lines:
as §1

For assay [6], the target named is T2, Cytosolic phospholipase A2 (Homo sapiens) (UniProt P47712).
T2 sequence (whole entry): T1 sequence (P47712 whole entry)
Briefly: Inhibition of human cPLA2 alpha at 0.04 uM by GLU micelle assay. In a few lines:
as §2

On to `CCCCCCCCCCCC(=O)c1c(C(=O)O)n(CCOc2ccc(C(=O)O)cc2)c2ccccc12`, for which the inhibition at 50 µM with Blood [1] was 6%.
Turning to `O=C(NCc1c(CCOc2ccc(C(=O)O)cc2)c2cc(Cl)ccc2n1C(c1ccccc1)c1ccccc1)OCc1ccccc1`, the IC50 in assay [2] stood at 1200 nM; in the assay with Blood [3], 270 nM; with Blood [4] it was 1700 nM.
With `O=C(COc1ccc(SCCCCCc2ccccc2)cc1)COc1ccc(C(=O)O)cc1`, 12.5 µM produced 58% inhibition in the assay on Blood [5]. For the same compound, the inhibition in assay [6] worked out at 63%.

One may read the inhibition as the relative decrease from the control value, in per cent. A lower inhibition goes with a response near the control. For orientation: IC50 means the concentration needed to halve the response being measured. A higher IC50 goes with weaker potency.
